Assay results: ChEMBL document CHEMBL2150901, “Synthesis and biological activity of tricyclic cycloalkylimidazo-, pyrimido- and diazepinopurinediones” (Eur J Med Chem, 2011)
Activity calls are given as the source filed them. No cut-off for these calls is given here.

Key:
[1] = tested on: Rattus norvegicus; assay: Anticonvulsant activity in Sprague-Dawley albino rat assessed as protection against subcutaneous pentylenetetrazole-induced seizures at 50 mg/kg, po after 0.25 hrs; type: functional, organism-based; design: dose 50 mg/kg
How it was run: (§1)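 Male Sprague-Dawley albino rats (100–150 g), groups of 4. Oral suspension in 0.5% methylcellulose/water. Protection assessed by maximal electroshock or subcutaneous pentylenetetrazole; motor impairment by rotorod. Time points 0.25–4 h. Value is protected (or toxic)/tested animals.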

[2] = molecular target: Adenosine receptor A2a (Rattus norvegicus, UniProt P30543); assay: Displacement of [3H]MSX-2 from adenosine A2A receptor in rat brain striatal membrane; type: cell membranes
Sequence of Adenosine receptor A2a (P30543 whole entry): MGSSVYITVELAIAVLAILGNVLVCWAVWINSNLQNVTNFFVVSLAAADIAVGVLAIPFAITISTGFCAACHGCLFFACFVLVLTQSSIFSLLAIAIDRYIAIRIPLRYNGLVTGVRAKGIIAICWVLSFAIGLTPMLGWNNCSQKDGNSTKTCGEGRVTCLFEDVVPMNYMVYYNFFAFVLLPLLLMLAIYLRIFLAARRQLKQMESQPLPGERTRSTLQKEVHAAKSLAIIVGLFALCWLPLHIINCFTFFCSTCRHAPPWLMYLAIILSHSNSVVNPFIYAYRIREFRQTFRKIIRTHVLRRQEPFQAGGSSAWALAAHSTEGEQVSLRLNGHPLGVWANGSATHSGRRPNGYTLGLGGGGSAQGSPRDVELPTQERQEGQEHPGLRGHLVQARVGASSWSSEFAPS

[3] = tested on: Mus musculus; assay: Anticonvulsant activity in F1 albino mouse assessed as protection against maximal electroshock-induced seizures at 300 mg/kg, ip after 0.25 hrs; type: functional, organism-based; design: dose 300 mg/kg
How it was run: (§2)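 Male albino F-1 mice (18–25 g), groups of 1–5 (rotorod 2–8). Compound given ip as a suspension in 0.5% methylcellulose at 30, 100 and 300 mg/kg. Seizures by maximal electroshock or subcutaneous pentylenetetrazole; neurotoxicity by rotorod. Read at 0.5 and 4 h, with some at 0.25, 1 and 2 h. Value is the minimum active dose, with protected (or toxic)/tested animals.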

[4] = tested on: Rattus norvegicus; assay: Neurotoxicity in Sprague-Dawley albino rat assessed as minimal motor impairment at 30 mg/kg, po after 1 hr by rotorod test; type: toxicity, organism-based; design: dose 30 mg/kg, route oral; details: in vivo; how it was run: as §1
[5] = tested on: Rattus norvegicus; assay: Neurotoxicity in Sprague-Dawley albino rat assessed as minimal motor impairment at 30 mg/kg, po after 4 hrs by rotorod test; type: toxicity, organism-based; design: dose 30 mg/kg, route oral; details: in vivo
How it was run: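 Male Sprague-Dawley albino rats (100–150 g), groups of 4, dosed orally with a suspension in 0.5% methylcellulose/water. Neurotoxicity was scored as minimal motor impairment on the rotorod at 0.25, 0.5, 1 and 4 h. Results are reported as animals showing toxicity per animals tested.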

[6] = tested on: Mus musculus; assay: Anticonvulsant activity in F1 albino mouse assessed as protection against maximal electroshock-induced seizures at 300 mg/kg, ip after 1 hr; type: functional, organism-based; design: dose 300 mg/kg; how it was run: as §2
[7] = tested on: Mus musculus; assay: Anticonvulsant activity in F1 albino mouse assessed as protection against subcutaneous pentylenetetrazole-induced seizures at 300 mg/kg, ip after 0.25 hrs; type: functional, organism-based; design: dose 300 mg/kg; how it was run: as §2
[8] = tested on: Rattus norvegicus; assay: Anticonvulsant activity in Sprague-Dawley albino rat assessed as protection against subcutaneous pentylenetetrazole-induced seizures at 50 mg/kg, po after 2 hrs; type: functional, organism-based; design: dose 50 mg/kg; how it was run: as §1
[9] = tested on: Mus musculus; assay: Anticonvulsant activity in F1 albino mouse assessed as protection against subcutaneous pentylenetetrazole-induced seizures at 100 mg/kg, ip after 0.5 hrs; type: functional, organism-based; design: dose 100 mg/kg; how it was run: as §2
[10] = species on record: Rattus norvegicus; assay: Selectivity ratio of Ki for adenosine A1 receptor in rat brain cortical membrane to Ki for adenosine A2A receptor in rat brain striatal membrane; type: cell membranes
How it was run: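 Ki ratios from radioligand competition binding. Rat A1 used brain cortical membranes and rat A2A used brain striatal membranes. Human A1 and A2A used membranes of CHO cells expressing the receptors. A1 radioligand [³H]CCPA; A2A radioligand [³H]MSX-2. Potent compounds were tested at 6–7 concentrations spanning 3 orders of magnitude.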

[11] = tested on: Rattus norvegicus; assay: Neurotoxicity in Sprague-Dawley albino rat assessed as minimal motor impairment at 30 mg/kg, po after 0.5 hrs by rotorod test; type: toxicity, organism-based; design: dose 30 mg/kg, route oral; details: in vivo; how it was run: as §1
[12] = tested on: Mus musculus; assay: Anticonvulsant activity in F1 albino mouse assessed as protection against maximal electroshock-induced seizures at 100 mg/kg, ip after 0.5 hrs; type: functional, organism-based; design: dose 100 mg/kg; how it was run: as §2
[13] = tested on: Rattus norvegicus; assay: Anticonvulsant activity in Sprague-Dawley albino rat assessed as protection against maximal electroshock-induced seizures at 30 mg/kg, po after 1 hr; type: functional, organism-based; design: dose 30 mg/kg; how it was run: as §1
[14] = tested on: Mus musculus; assay: Neurotoxicity in F1 albino mouse assessed as minimal motor impairment at 300 mg/kg, ip after 4 hrs by rotorod test; type: toxicity, organism-based; design: dose 300 mg/kg, route intraperitoneal; details: in vivo; how it was run: as §2
[15] = tested on: Rattus norvegicus; assay: Anticonvulsant activity in Sprague-Dawley albino rat assessed as protection against maximal electroshock-induced seizures at 30 mg/kg, po after 0.5 hrs; type: functional, organism-based; design: dose 30 mg/kg; how it was run: as §1
[16] = tested on: Mus musculus; assay: Neurotoxicity in F1 albino mouse assessed as minimal motor impairment at 300 mg/kg, ip after 0.5 hrs by rotorod test; type: toxicity, organism-based; design: dose 300 mg/kg, route intraperitoneal; details: in vivo; how it was run: as §2
[17] = tested on: Mus musculus; assay: Neurotoxicity in F1 albino mouse assessed as minimal motor impairment at 300 mg/kg, ip after 1 hr by rotorod test; type: toxicity, organism-based; design: dose 300 mg/kg, route intraperitoneal; details: in vivo; how it was run: as §2
[18] = tested on: Rattus norvegicus; assay: Neurotoxicity in Sprague-Dawley albino rat assessed as minimal motor impairment at 30 mg/kg, po after 0.25 hrs by rotorod test; type: toxicity, organism-based; design: dose 30 mg/kg, route oral; details: in vivo; how it was run: as §1
[19] = molecular target: T1, Adenosine receptor A1 (Rattus norvegicus, UniProt P25099); assay: Displacement of [3H]CCPA from adenosine A1 receptor in rat brain cortical membrane; type: cell membranes
T1 sequence (P25099 whole entry): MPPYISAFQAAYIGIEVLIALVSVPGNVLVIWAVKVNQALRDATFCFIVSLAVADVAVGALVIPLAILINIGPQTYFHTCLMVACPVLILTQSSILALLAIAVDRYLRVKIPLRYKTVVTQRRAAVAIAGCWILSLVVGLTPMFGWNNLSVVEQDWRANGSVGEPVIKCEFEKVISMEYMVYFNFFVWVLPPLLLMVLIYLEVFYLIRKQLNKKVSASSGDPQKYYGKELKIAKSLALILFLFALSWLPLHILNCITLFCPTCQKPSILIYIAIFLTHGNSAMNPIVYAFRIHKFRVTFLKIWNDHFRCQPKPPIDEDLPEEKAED

[20] = tested on: Rattus norvegicus; assay: Anticonvulsant activity in Sprague-Dawley albino rat assessed as protection against subcutaneous pentylenetetrazole-induced seizures at 50 mg/kg, po after 0.5 hrs; type: functional, organism-based; design: dose 50 mg/kg; how it was run: as §1
[21] = tested on: Rattus norvegicus; assay: Anticonvulsant activity in Sprague-Dawley albino rat assessed as protection against maximal electroshock-induced seizures at 30 mg/kg, po after 4 hrs; type: functional, organism-based; design: dose 30 mg/kg; how it was run: as §1
[22] = tested on: Mus musculus; assay: Anticonvulsant activity in F1 albino mouse assessed as protection against subcutaneous pentylenetetrazole-induced seizures at 300 mg/kg, ip after 4 hrs; type: functional, organism-based; design: dose 300 mg/kg; how it was run: as §2
[23] = tested on: Rattus norvegicus; assay: Anticonvulsant activity in Sprague-Dawley albino rat assessed as protection against subcutaneous pentylenetetrazole-induced seizures at 50 mg/kg, po after 4 hrs; type: functional, organism-based; design: dose 50 mg/kg; how it was run: as §1
[24] = tested on: Rattus norvegicus; assay: Anticonvulsant activity in Sprague-Dawley albino rat assessed as protection against maximal electroshock-induced seizures at 30 mg/kg, po after 2 hrs; type: functional, organism-based; design: dose 30 mg/kg; how it was run: as §1
[25] = tested on: Mus musculus; assay: Neurotoxicity in F1 albino mouse assessed as minimal motor impairment at 300 mg/kg, ip after 0.25 hrs by rotorod test; type: toxicity, organism-based; design: dose 300 mg/kg, route intraperitoneal; details: in vivo; how it was run: as §2
[26] = tested on: Rattus norvegicus; assay: Anticonvulsant activity in Sprague-Dawley albino rat assessed as protection against subcutaneous pentylenetetrazole-induced seizures at 50 mg/kg, po after 1 hr; type: functional, organism-based; design: dose 50 mg/kg; how it was run: as §1
[27] = tested on: Mus musculus; assay: Anticonvulsant activity in F1 albino mouse assessed as protection against subcutaneous pentylenetetrazole-induced seizures at 300 mg/kg, ip after 1 hr; type: functional, organism-based; design: dose 300 mg/kg; how it was run: as §2
[28] = tested on: Mus musculus; assay: Anticonvulsant activity in F1 albino mouse assessed as protection against maximal electroshock-induced seizures at 300 mg/kg, ip after 4 hrs; type: functional, organism-based; design: dose 300 mg/kg; how it was run: as §2

SMILES: C[C@@H](C1CCCCC1)N1CCCn2c1nc1c2c(=O)n(C)c(=O)n1C
- Activity [1]: inactive
- Ki [2]: 0.887 µM
- Activity [3]: inactive
- Activity [4]: Non-toxic
- Activity [5]: Non-toxic
- Activity [6]: inactive
- Activity [7]: inactive
- Activity [8]: inactive
- Activity [9]: inactive
- Ratio Ki [10]: 13
- Activity [11]: Non-toxic
- Activity [12]: Active
- Activity [13]: Active
- Activity [14]: Non-toxic
- Activity [15]: inactive
- Activity [16]: Non-toxic
- Activity [17]: Non-toxic
- Activity [18]: Non-toxic
- Ki [19]: 11.9 µM
- Activity [20]: inactive
- Activity [21]: inactive
- Activity [22]: inactive
- Activity [23]: inactive
- Activity [24]: inactive
- Activity [25]: Non-toxic
- Activity [26]: inactive
- Activity [27]: inactive
- Activity [28]: inactive
